# Experimental data: ChEMBL document CHEMBL1124826, “Novel prodrugs which are activated to cytotoxic alkylating agents by carboxypeptidase G2” (1990)
# Key:
# Type in all cases: functional
# Conditions in all cases: read-out: ID50 (the source's name)
# JAR [1] = assay: The compound along with CPG2 was tested for cytotoxicity against human JAR, choriocarcinoma cell line.
# Outline: (§1)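 JAR and LS174T cells (5×10^4 mL⁻¹, DMEM) exposed to prodrug at 0.5-800 μM, freshly made and adjusted to pH 7.4. Dosing was repeated at the same concentration three times, 24 h apart. CPG2 at 6 units mL⁻¹ final was added with each dose to generate active drug in situ. Duplicates. Viability was counted by hemocytometer 24 h after the last dose, relative to untreated controls.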
# JAR [2] = assay: The compound was tested for cytotoxicity against human JAR, choriocarcinoma cell line.
# Outline: (§2)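 JAR and LS174T cells (5×10^4 mL⁻¹, DMEM) exposed to compound at 0.5-800 μM, with no enzyme added. Solutions were freshly made and adjusted to pH 7.4. Dosing was repeated at the same concentration three times, 24 h apart. Duplicates. Viability was counted by hemocytometer 24 h after the last dose, relative to untreated controls.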
# LS174T [3] = assay: The compound along with CPG2 was tested for cytotoxicity against human LS174T,colorectal cell line.; outline: as §1
# LS174T [4] = assay: The compound was tested for cytotoxicity against human LS174T,colorectal cell line.; outline: as §2
Compound,IC50 (JAR [1]) [µM],IC50 (JAR [2]) [µM],IC50 (LS174T [3]) [µM],IC50 (LS174T [4]) [µM]
CS(=O)(=O)OCCN(CCOS(C)(=O)=O)c1ccc(C(=O)NC(CCC(=O)O)C(=O)O)cc1 (configuration not stated),60,> 800,65,800
O=C(O)CCC(NC(=O)c1ccc(N(CCCl)CCCl)cc1)C(=O)O (configuration not stated),8,> 800,25,> 800
CS(=O)(=O)OCCN(CCCl)c1ccc(C(=O)NC(CCC(=O)O)C(=O)O)cc1 (configuration not stated),10,630,10,285
